According to ChEMBL document CHEMBL1629645 (Antimicrob Agents Chemother, 2009):
In brackets after ≈: the same amount, converted by molar mass. Activity calls are given as the source filed them. The rule behind the calls is not given here.

Assays:
Staphylococcus aureus [1] = assay: Antibacterial activity against methicillin-resistant Staphylococcus aureus ATCC 43300 infected in Albino guiena pig assessed as decrease in planktonic bacterial counts in cage fluid at 50 mg/kg after measured on day 10 postinfection; type: functional
Summary of the method: (§1)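 Guinea pig subcutaneous cage model infected with 2 × 10^4 CFU MRSA. Intraperitoneal dosing every 12 h for 4 days, starting day 1. Cage-fluid CFU counted on day 1, day 4 (before last dose) and day 10. Δlog10 CFU/ml is day 4 or day 10 minus day 1. Quantification limit 1,000 CFU/ml; negatives set to 3 log10. Median and IQR.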

Staphylococcus aureus [2] = assay: Antibacterial activity against methicillin-resistant Staphylococcus aureus ATCC 43300 infected in Albino guiena pig assessed as decrease in planktonic bacterial counts in cage fluid at 75 mg/kg after measured on day 10 postinfection; type: functional; summary of the method: as §1
Staphylococcus aureus [3] = assay: Antibacterial activity against methicillin-resistant Staphylococcus aureus ATCC 43300 infected in Albino guiena pig assessed as no. of culture-negative cage fluid samples at 25 mg/kg measured on day 4 postinfection; type: functional
Summary of the method: (§2)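 Same guinea pig cage infection and intraperitoneal 4-day, twice-daily regimen. Cage fluid cultured on day 4 and day 10. Result is the number of cage fluid samples without detectable MRSA growth over the total cages per group.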

Staphylococcus aureus [4] = assay: Antibacterial activity against methicillin-resistant Staphylococcus aureus ATCC 43300 infected in Albino guiena pig assessed as no. of culture-negative cage fluid samples at 50 mg/kg measured on day 4 postinfection; type: functional; summary of the method: as §2
Staphylococcus aureus [5] = assay: Antibacterial activity against methicillin-resistant Staphylococcus aureus ATCC 43300 infected in Albino guiena pig assessed as no. of culture-negative cage fluid samples at 75 mg/kg measured on day 4 postinfection; type: functional; summary of the method: as §2
Staphylococcus aureus [6] = assay: Antibacterial activity against methicillin-resistant Staphylococcus aureus ATCC 43300 infected in Albino guiena pig assessed as no. of culture-negative cage fluid samples at 25 mg/kg measured on day 10 postinfection; type: functional; summary of the method: as §2
Staphylococcus aureus [7] = assay: Antibacterial activity against methicillin-resistant Staphylococcus aureus ATCC 43300 infected in Albino guiena pig assessed as no. of culture-negative cage fluid samples at 50 mg/kg measured on day 10 postinfection; type: functional; summary of the method: as §2
Staphylococcus aureus [8] = assay: Antibacterial activity against methicillin-resistant Staphylococcus aureus ATCC 43300 infected in Albino guiena pig assessed as no. of culture-negative cage fluid samples at 75 mg/kg measured on day 10 postinfection; type: functional; summary of the method: as §2
Staphylococcus aureus [9] = assay: Antibacterial activity against methicillin-resistant Staphylococcus aureus ATCC 43300 infected in Albino guiena pig assessed as decrease in planktonic bacterial counts in cage fluid at 75 mg/kg measured on day 4 postinfection; type: functional; summary of the method: as §1
Staphylococcus aureus [10] = assay: Antibacterial activity against methicillin-resistant Staphylococcus aureus ATCC 43300 infected in Albino guiena pig assessed as decrease in planktonic bacterial counts in cage fluid at 50 mg/kg measured on day 4 postinfection; type: functional; summary of the method: as §1
Staphylococcus aureus [11] = assay: Antibacterial activity against methicillin-resistant Staphylococcus aureus ATCC 43300 infected in Albino guiena pig assessed as decrease in planktonic bacterial counts in cage fluid at 25 mg/kg measured on day 4 postinfection; type: functional; summary of the method: as §1
[12] = AUC (0 to 24 hrs) in cage fluid of Albino guiena pig at 75 mg/kg, ip; type: ADME, organism-based, Cavia porcellus; parameters: time < 24 hr, dose 75 mg/kg, route intraperitoneal; settings: guinea pig
[13] = AUC (0 to 24 hrs) in cage fluid of Albino guiena pig at 50 mg/kg, ip; type: ADME, organism-based, Cavia porcellus; parameters: time < 24 hr, dose 50 mg/kg, route intraperitoneal; settings: guinea pig
[14] = AUC (0 to 24 hrs) in cage fluid of Albino guiena pig at 25 mg/kg, ip; type: ADME, organism-based, Cavia porcellus; parameters: time < 24 hr, dose 25 mg/kg, route intraperitoneal; settings: guinea pig
[15] = Half life in cage fluid of Albino guiena pig at 75 mg/kg, ip; settings: guinea pig
[16] = Half life in cage fluid of Albino guiena pig at 25 mg/kg, ip; settings: guinea pig
[17] = Half life in cage fluid of Albino guiena pig at 50 mg/kg, ip; settings: guinea pig
[18] = Tmax in cage fluid of Albino guiena pig at 75 mg/kg, ip; type: ADME, organism-based, Cavia porcellus; parameters: dose 75 mg/kg, route intraperitoneal; settings: guinea pig
Summary of the method: (§3)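 Noninfected male albino guinea pigs (550–600 g) carrying subcutaneous Teflon cages, verified sterile, received one intraperitoneal dose. Cage fluid was aspirated at 1–24 h, two cages per animal, three animals per dose, centrifuged and stored at −20°C. Levels were read by agar diffusion bioassay (S. aureus ATCC 29213; standards in 31% guinea pig serum; limit 1.25 µg/ml). Per-animal parameters are given as mean ± SD; Cmin is the 12 h trough.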

[19] = Tmax in cage fluid of Albino guiena pig at 25 mg/kg, ip; type: ADME, organism-based, Cavia porcellus; parameters: dose 25 mg/kg, route intraperitoneal; settings: guinea pig; summary of the method: as §3
[20] = Tmax in cage fluid of Albino guiena pig at 50 mg/kg, ip; type: ADME, organism-based, Cavia porcellus; parameters: dose 50 mg/kg, route intraperitoneal; settings: guinea pig; summary of the method: as §3
[21] = Cmin in cage fluid of Albino guiena pig at 50 mg/kg, ip after 12 hrs; type: ADME, organism-based, Cavia porcellus; parameters: dose 50 mg/kg, route intraperitoneal; settings: guinea pig, read-out: Cmin; summary of the method: as §3
[22] = Cmin in cage fluid of Albino guiena pig at 75 mg/kg, ip after 12 hrs; type: ADME, organism-based, Cavia porcellus; parameters: dose 75 mg/kg, route intraperitoneal; settings: guinea pig, read-out: Cmin; summary of the method: as §3
[23] = Cmin in cage fluid of Albino guiena pig at 25 mg/kg, ip after 12 hrs; type: ADME, organism-based, Cavia porcellus; parameters: dose 25 mg/kg, route intraperitoneal; settings: guinea pig, read-out: Cmin; summary of the method: as §3
[24] = Cmax in cage fluid of Albino guiena pig at 50 mg/kg, ip after 3 hrs; type: ADME, organism-based, Cavia porcellus, Interstitial fluid; parameters: dose 50 mg/kg, route intraperitoneal; settings: guinea pig; summary of the method: as §3
[25] = Cmax in cage fluid of Albino guiena pig at 75 mg/kg, ip after 3 hrs; type: ADME, organism-based, Cavia porcellus, Interstitial fluid; parameters: dose 75 mg/kg, route intraperitoneal; settings: guinea pig; summary of the method: as §3
[26] = Cmax in cage fluid of Albino guiena pig at 25 mg/kg, ip after 3 hrs; type: ADME, organism-based, Cavia porcellus, Interstitial fluid; parameters: dose 25 mg/kg, route intraperitoneal; settings: guinea pig; summary of the method: as §3
Staphylococcus aureus [27] = assay: Antibacterial activity against 1 x10'6 to 5 x10^6 CFU/ml methicillin-resistant Staphylococcus aureus ATCC 43300 assessed as effect on bacterial count at MIC after 24 hrs by time kill study; type: functional, organism-based
Summary of the method: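 MRSA inoculum of 1 × 10^6 to 5 × 10^6 CFU/ml in 10 ml Mueller-Hinton broth. Drug at 1× and 4× MIC; drug-free growth control. Incubated at 37°C. Aliquots plated on Mueller-Hinton agar at 0, 6 and 24 h. Quantification limit 200 CFU/ml. Mean log10 CFU/ml reduction ± SD.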

Staphylococcus aureus [28] = assay: Antibacterial activity against methicillin-resistant Staphylococcus aureus ATCC 43300 during stationary growth phase by macrodilution method; type: functional
Staphylococcus aureus [29] = assay: Antibacterial activity against methicillin-resistant Staphylococcus aureus ATCC 43300 during logarithmic growth phase by macrodilution method; type: functional
Staphylococcus aureus [30] = assay: Antibacterial activity against methicillin-resistant Staphylococcus aureus ATCC 43300 by macrodilution method; type: functional
Summary of the method: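 Broth macrodilution MIC in Mueller-Hinton broth per CLSI. Inoculum 1 × 10^5 to 5 × 10^5 CFU/ml. Ten twofold drug dilutions, 18 h at 37°C without shaking. MIC is the lowest concentration with no visible growth. Triplicate.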

Staphylococcus aureus [31] = assay: Antibacterial activity against methicillin-resistant Staphylococcus aureus ATCC 43300 infected in Albino guiena pig assessed as inhibition of bacterial growth in cage fluid at 75 mg/kg measured on day 10 postinfection compared to the bacterial growth on day 1; type: functional, organism-based; parameters: dose 75 mg/kg; summary of the method: as §1
Staphylococcus aureus [32] = assay: Antibacterial activity against methicillin-resistant Staphylococcus aureus ATCC 43300 infected in Albino guiena pig assessed as cure rate at 25 mg/kg measured on day 10 postinfection; type: functional, organism-based; parameters: dose 25 mg/kg
Summary of the method: (§4)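 Male albino guinea pigs, 550–600 g, with four subcutaneous perforated Teflon cages each. Cages infected with 2 × 10^4 CFU MRSA. Intraperitoneal treatment from 24 h post-infection, every 12 h for 4 days (8 doses), ≥3 animals per group. Explanted cages incubated in TSB at 37°C for 48 h, then plated. Cure is the share of cages without MRSA growth.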

Staphylococcus aureus [33] = assay: Antibacterial activity against methicillin-resistant Staphylococcus aureus ATCC 43300 infected in Albino guiena pig assessed as cure rate at 50 mg/kg measured on day 4 postinfection; type: functional, organism-based; parameters: dose 50 mg/kg; summary of the method: as §4
Staphylococcus aureus [34] = assay: Antibacterial activity against methicillin-resistant Staphylococcus aureus ATCC 43300 infected in Albino guiena pig assessed as cure rate at 75 mg/kg measured on day 4 postinfection; type: functional, organism-based; parameters: dose 75 mg/kg; summary of the method: as §4

CC(=O)NC[C@H]1CN(c2ccc(N3CCOCC3)c(F)c2)C(=O)O1 [LINEZOLID] gave a log10CFU/ml (Staphylococcus aureus [1]) of 7.1, a log10CFU/ml (Staphylococcus aureus [2]) of 4.5 and an Activity (Staphylococcus aureus [3]) of 8%. It also gave an Activity (Staphylococcus aureus [4]) of 17%, an Activity (Staphylococcus aureus [5]) of 25% and an Activity (Staphylococcus aureus [6]) of 0%. The Activity (Staphylococcus aureus [7]) was 0%, the Activity (Staphylococcus aureus [8]) was 17% and the log10CFU/ml (Staphylococcus aureus [9]) was 4.6. It also gave a log10CFU/ml (Staphylococcus aureus [10]) of 5.1, a log10CFU/ml (Staphylococcus aureus [11]) of 4.5 and an AUC(0-t) at 24 h [12] of 126 µg·h/mL. The AUC(0-t) at 24 h [13] was 119 µg·h/mL, the AUC(0-t) at 24 h [14] was 87800 ng·h/mL and the half-life [15] was 156 min. For the same compound, the half-life [16] was 408 min, the half-life [17] was 210 min and the Tmax [18] was 2.8 h. The Tmax [19] was 3 h, the Tmax [20] was 3.3 h and the concentration at 12 h [21] was 3700 ng/mL. For the same compound, the concentration at 12 h [22] was 2500 ng/mL, the concentration at 12 h [23] was 3000 ng/mL and the Cmax [24] was 12700 ng/mL. The Cmax [25] was 18100 ng/mL, the Cmax [26] was 6800 ng/mL and the Activity (Staphylococcus aureus [27]) was “inactive”. For the same compound, the MBC (Staphylococcus aureus [28]) was > 20 µg/mL, the MBC (Staphylococcus aureus [29]) was > 20 µg/mL and the MIC (Staphylococcus aureus [30]) was 2.5 µg/mL (≈ 7.41 µM). For the same compound, the Activity (Staphylococcus aureus [31]) was “Active”, the Activity (Staphylococcus aureus [32]) was “inactive” and the Activity (Staphylococcus aureus [33]) was “inactive”. For the same compound, the Activity (Staphylococcus aureus [34]) was “inactive”.
